How the values were obtained:
Format in all cases: cell-based
[1] = molecular target: T1, Protein cereblon/Induced myeloid leukemia cell differentiation protein Mcl-1 (Homo sapiens) (UniProt Q07820+Q96SW2); test: Protac activity at Cereblon/MCL1 long isoform in human MM1S cells assessed as MCL1 long isoform level at 300 nM pre-incubated for 72 hrs followed by cycloheximide addition and measured after 30 mins by immunoblot analysis (reference value: 96%)
Method in brief: (§1)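 Cycloheximide chase: cells were treated for 72 h with DMSO or degrader, with cycloheximide added for the final 30, 60 or 120 min. OPM2 and MM1.S cells were used, and wild-type OPM2 was compared with OPM2 CRBN-/- at 60 and 120 min. MCL1 was detected by immunoblot.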

[2] = molecular target: T1, Protein cereblon/Induced myeloid leukemia cell differentiation protein Mcl-1 (Homo sapiens); test: Protac activity at Cereblon/MCL1 long isoform in wild type human OPM2 cells assessed as MCL1 long isoform level at 300 nM pre-incubated for 72 hrs followed by cycloheximide addition and measured after 120 mins by immunoblot analysis (reference value: 53%); method in brief: as §1
[3] = molecular target: T1, Protein cereblon/Induced myeloid leukemia cell differentiation protein Mcl-1 (Homo sapiens); test: Protac activity at Cereblon/MCL1 short isoform in human OPM2 cells assessed as MCL1 short isoform level at 300 nM pre-incubated for 72 hrs followed by cycloheximide addition and measured after 120 mins by immunoblot analysis (reference value: 14%)
Method in brief: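 OPM2 or MM1.S cells were treated for 72 h with compound or DMSO. Cycloheximide was added for the final 30, 60 or 120 min. MCL1 was read by immunoblot and compared with DMSO-treated cells as a normal-turnover reference.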

[4] = molecular target: T1, Protein cereblon/Induced myeloid leukemia cell differentiation protein Mcl-1 (Homo sapiens); test: Protac activity at Cereblon/MCL1 short isoform in wild type human OPM2 cells assessed as MCL1 short isoform abundance at 500 nM after 48 hrs by immunoblot analysis relative to control
Method in brief: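 OPM2 wild-type cells, run alongside the CRBN-/- line, were treated for 48 h with compound or DMSO. The MCL1 long and short isoforms were then measured by immunoblot against the DMSO control.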

[5] = molecular target: T1, Protein cereblon/Induced myeloid leukemia cell differentiation protein Mcl-1 (Homo sapiens); test: Protac activity at Cereblon/MCL1 long isoform in human MM1S cells assessed as MCL1 long isoform level at 300 nM pre-incubated for 72 hrs followed by cycloheximide addition and measured after 120 mins by immunoblot analysis (reference value: 55%); method in brief: as §1
[6] = molecular target: T1, Protein cereblon/Induced myeloid leukemia cell differentiation protein Mcl-1 (Homo sapiens); test: Protac activity at Cereblon/MCL1 in human OPM2 cells assessed as protein abundance at 25 nM after 48 hrs by immunoblot analysis relative to control
Method in brief: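 OPM2 multiple myeloma cells, wild type or CRBN-knockout, were treated for 48 h with degrader or DMSO vehicle. MCL1 long and short isoforms were detected by immunoblot and levels compared with DMSO controls.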

T1 sequence (Q07820 whole entry, looked up, canonical isoform): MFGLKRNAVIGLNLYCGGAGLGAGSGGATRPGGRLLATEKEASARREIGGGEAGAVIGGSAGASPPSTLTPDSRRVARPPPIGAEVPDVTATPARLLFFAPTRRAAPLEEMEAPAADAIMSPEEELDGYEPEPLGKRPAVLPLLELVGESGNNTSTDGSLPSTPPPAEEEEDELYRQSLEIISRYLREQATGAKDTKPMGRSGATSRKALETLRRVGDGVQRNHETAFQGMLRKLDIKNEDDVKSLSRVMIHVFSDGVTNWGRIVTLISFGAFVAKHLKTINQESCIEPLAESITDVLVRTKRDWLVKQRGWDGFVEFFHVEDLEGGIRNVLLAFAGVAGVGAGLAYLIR
T1 sequence (Q96SW2 whole entry, looked up, canonical isoform): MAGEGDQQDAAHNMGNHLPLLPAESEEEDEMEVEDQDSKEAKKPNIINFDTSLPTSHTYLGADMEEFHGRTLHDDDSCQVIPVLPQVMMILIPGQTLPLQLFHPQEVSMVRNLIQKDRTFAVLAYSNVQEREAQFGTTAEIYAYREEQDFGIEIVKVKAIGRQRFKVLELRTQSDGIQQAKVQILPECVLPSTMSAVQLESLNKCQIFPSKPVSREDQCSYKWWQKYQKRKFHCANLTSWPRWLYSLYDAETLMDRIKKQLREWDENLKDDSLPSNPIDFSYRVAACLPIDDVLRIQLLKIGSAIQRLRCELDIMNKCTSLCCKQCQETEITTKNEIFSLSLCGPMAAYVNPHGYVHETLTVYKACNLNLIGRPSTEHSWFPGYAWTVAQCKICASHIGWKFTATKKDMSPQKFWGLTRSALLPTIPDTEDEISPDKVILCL

Activity [1]: 90%
Activity [2]: 16%
Activity [3]: 2%
Activity [4]: 20%
Activity [5]: 40%
Activity [6]: 89%
Structure (SMILES): Cc1nn(C)c(COc2ccc(N3CCN(S(=O)(=O)N(C)C)CC3)cc2)c1-c1cccc2c(CCCOc3cccc4ccccc34)c(C(=O)O)n(CCN3CCN(C(=O)COc4cccc5c4C(=O)N(C4CCC(=O)NC4=O)C5=O)CC3)c12 (stereo unspecified)

Reference: ChEMBL document CHEMBL4396889, “From Inhibition to Degradation: Targeting the Antiapoptotic Protein Myeloid Cell Leukemia 1 (MCL1)” (J Med Chem, 2019)
